Source: ChEMBL document CHEMBL3872218, “Synthesis and T-type calcium channel-blocking effects of aryl(1,5-disubstituted-pyrazol-3-yl)methyl sulfonamides for neuropathic pain treatment” (Eur J Med Chem, 2016)

Columns and labels:
[1] = Oral bioavailability in Sprague-Dawley rat at 10 mg/Kg; type: ADME, organism-based; conditions: in vivo
[2] = biological target: T1, Voltage-dependent T-type calcium channel subunit alpha-1G (Homo sapiens, UniProt O43497); assay: Inhibition of Cav3.1 alpha1G (unknown origin) expressed in HEK293 cells by whole-cell patch clamp method; type: cell-based
T1 sequence (O43497 whole entry): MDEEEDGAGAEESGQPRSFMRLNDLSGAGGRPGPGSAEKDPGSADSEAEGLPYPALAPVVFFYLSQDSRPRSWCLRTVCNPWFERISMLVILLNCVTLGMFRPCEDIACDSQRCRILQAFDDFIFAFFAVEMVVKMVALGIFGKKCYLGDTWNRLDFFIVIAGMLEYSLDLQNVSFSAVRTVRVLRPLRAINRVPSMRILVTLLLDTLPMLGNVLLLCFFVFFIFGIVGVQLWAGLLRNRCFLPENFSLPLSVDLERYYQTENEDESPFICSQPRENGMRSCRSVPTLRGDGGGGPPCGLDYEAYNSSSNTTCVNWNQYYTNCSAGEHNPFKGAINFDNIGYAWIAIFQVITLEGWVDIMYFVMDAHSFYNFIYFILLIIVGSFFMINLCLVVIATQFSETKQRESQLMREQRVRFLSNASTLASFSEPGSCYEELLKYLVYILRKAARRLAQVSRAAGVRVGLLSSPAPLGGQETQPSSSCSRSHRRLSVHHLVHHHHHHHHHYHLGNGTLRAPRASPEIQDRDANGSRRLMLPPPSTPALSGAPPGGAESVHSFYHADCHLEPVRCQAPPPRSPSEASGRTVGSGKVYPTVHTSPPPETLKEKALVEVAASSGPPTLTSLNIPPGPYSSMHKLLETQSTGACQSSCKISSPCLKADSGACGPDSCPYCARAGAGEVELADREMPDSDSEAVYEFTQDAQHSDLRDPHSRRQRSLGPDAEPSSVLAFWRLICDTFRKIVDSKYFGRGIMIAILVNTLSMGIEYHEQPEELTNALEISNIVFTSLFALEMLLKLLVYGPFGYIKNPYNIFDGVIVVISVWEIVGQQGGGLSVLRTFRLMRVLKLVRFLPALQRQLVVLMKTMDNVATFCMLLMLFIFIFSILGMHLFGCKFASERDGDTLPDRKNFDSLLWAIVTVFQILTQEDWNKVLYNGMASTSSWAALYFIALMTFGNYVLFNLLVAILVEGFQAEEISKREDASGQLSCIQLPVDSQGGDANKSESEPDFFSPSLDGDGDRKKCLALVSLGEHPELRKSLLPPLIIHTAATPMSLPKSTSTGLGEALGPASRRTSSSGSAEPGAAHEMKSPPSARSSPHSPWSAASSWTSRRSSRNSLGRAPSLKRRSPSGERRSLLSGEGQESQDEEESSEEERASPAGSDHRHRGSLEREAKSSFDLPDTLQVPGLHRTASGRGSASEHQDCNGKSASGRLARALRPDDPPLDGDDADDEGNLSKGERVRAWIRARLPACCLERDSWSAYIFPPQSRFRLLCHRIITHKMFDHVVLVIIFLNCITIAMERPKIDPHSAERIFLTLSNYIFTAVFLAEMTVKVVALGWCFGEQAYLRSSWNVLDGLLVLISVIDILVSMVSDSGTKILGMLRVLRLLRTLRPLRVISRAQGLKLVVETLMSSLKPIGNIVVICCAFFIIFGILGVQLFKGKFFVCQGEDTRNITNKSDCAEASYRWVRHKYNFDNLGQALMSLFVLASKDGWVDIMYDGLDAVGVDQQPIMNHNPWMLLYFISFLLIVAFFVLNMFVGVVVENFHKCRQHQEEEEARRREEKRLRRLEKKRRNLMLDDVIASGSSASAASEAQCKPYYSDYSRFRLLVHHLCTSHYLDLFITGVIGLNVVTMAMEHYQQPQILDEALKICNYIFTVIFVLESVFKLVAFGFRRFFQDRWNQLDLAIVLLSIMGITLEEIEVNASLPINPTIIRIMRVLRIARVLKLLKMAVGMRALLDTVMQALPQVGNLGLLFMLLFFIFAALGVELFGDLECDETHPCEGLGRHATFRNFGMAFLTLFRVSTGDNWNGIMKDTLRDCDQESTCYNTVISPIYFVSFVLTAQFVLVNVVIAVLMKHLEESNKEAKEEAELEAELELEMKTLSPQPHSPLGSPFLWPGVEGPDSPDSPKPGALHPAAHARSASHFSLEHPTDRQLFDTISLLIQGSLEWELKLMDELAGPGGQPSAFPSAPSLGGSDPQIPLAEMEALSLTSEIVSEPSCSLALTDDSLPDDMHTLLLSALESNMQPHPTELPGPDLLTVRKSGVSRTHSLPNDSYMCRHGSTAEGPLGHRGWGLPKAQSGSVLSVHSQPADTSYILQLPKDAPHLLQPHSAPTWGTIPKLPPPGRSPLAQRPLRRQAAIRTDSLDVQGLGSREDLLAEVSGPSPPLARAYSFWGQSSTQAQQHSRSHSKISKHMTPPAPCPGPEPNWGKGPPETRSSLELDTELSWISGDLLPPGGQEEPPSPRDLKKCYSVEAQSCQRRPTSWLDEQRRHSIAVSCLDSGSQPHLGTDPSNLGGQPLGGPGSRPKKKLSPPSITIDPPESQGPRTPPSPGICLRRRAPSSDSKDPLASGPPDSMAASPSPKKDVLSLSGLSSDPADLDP
Outline: (§1)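 Whole-cell patch clamp on HEK293 cells expressing Cav3.1 or Cav3.2. T-type currents evoked every 15 s by a 50-ms step from −100 mV to −30 mV. External solution (mM): 140 NaCl, 2 CaCl₂, 10 HEPES, 10 glucose, pH 7.4.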

Rattus norvegicus [3] = assay: Antineuropathic pain activity in rat spinal nerve ligation model assessed as effect on mechanical allodynia by measuring frequency of paw withdrawal at 100 mg/kg, po measured at 5 hrs relative to control; type: functional
Outline: (§2)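 Spinal nerve ligation rats tested 2 weeks after nerve surgery, 100 mg/kg oral, n = 4 per group. Behaviour re-tested at 1, 3 and 5 h after dosing. Mechanical allodynia: von Frey filament applied five times, every 3–4 s, to the hind paw on a wire mesh floor. Cold allodynia: acetone applied to the plantar hind paw on a metal mesh floor.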

Homo sapiens = organism: Homo sapiens; assay: Inhibition of N-type Ca2+ channel (unknown origin) at 10 uM by whole-cell patch clamp method relative to control
[4] = Inhibition of N-type Ca2+ channel (unknown origin) by whole-cell patch clamp method; conditions: Homo sapiens
[5] = Ratio of drug level in brain to plasma in Sprague-Dawley rat at 10 mg/kg, iv at 2 hrs post dose; type: ADME, organism-based; conditions: read-out: BPR
[6] = AUC (0 to infinity) in Sprague-Dawley rat at 10 mg/kg, iv; type: ADME, organism-based; parameters: dose 10 mg/kg, route intravenous, time infinity; conditions: in vivo
Rattus norvegicus [7] = assay: Antineuropathic pain activity in rat spinal nerve ligation model assessed as effect on mechanical allodynia by measuring frequency of paw withdrawal at 100 mg/kg, po measured at 3 hrs relative to control; type: functional; outline: as §2
[8] = biological target: Voltage-gated inwardly rectifying potassium channel KCNH2 (Homo sapiens, UniProt Q12809); assay: Inhibition of human ERG expressed in CHOK1 cells by whole-cell patch clamp method; type: cell-based, CHO-K1
Voltage-gated inwardly rectifying potassium channel KCNH2, sequence (Q12809 whole entry): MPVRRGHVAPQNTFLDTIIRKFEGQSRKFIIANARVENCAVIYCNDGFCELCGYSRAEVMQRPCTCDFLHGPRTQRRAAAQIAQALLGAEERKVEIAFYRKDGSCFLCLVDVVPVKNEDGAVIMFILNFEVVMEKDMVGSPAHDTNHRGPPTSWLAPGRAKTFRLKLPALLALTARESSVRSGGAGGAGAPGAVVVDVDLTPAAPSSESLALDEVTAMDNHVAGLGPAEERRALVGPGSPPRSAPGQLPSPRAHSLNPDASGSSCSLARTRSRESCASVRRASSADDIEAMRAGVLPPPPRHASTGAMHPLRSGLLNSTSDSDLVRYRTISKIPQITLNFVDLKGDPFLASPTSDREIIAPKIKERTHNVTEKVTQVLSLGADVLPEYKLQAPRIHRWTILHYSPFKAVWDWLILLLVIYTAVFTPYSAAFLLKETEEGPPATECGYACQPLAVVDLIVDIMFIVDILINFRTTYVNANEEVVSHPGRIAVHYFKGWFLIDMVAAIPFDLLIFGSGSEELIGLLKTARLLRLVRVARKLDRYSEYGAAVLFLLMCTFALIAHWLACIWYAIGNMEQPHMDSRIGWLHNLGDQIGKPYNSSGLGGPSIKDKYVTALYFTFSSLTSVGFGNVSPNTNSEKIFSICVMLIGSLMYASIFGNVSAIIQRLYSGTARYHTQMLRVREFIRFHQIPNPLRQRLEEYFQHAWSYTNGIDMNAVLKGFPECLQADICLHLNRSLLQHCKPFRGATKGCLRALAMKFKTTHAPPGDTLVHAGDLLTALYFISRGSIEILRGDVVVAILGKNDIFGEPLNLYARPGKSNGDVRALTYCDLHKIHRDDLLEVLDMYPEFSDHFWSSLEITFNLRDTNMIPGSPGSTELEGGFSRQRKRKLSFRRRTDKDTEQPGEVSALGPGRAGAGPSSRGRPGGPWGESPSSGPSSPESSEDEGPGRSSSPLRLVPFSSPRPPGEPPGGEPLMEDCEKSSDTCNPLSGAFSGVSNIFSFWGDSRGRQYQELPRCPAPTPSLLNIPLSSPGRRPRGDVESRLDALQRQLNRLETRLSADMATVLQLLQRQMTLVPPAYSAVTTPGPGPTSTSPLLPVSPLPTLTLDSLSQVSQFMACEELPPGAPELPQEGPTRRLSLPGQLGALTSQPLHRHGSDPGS

Rattus norvegicus [9] = assay: Antineuropathic pain activity in rat spinal nerve ligation model assessed as effect on cold allodynia by measuring frequency of paw withdrawal at 100 mg/kg, po measured at 1 hr relative to control; type: functional; outline: as §2
Rattus norvegicus [10] = assay: Antineuropathic pain activity in rat spinal nerve ligation model assessed as effect on cold allodynia by measuring frequency of paw withdrawal at 100 mg/kg, po measured at 3 hrs relative to gabapentin; type: functional; outline: as §2
[11] = biological target: T1, Voltage-dependent T-type calcium channel subunit alpha-1G; assay: Inhibition of Cav3.1 alpha1G (unknown origin) expressed in HEK293 cells assessed as decrease in KCl-induced depolarization mediated intracellular Ca2+ level at 10 uM by fluo3/AM based high throughput screening assay relative to control; type: cell-based
Outline: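 HEK293 cells stably expressing Cav3.1 or Cav3.2 plated at 4 × 10⁴ cells/well and used the next day. Loaded 60 min at room temperature with […] fluo3/AM plus 0.001% Pluronic F-127 in HEPES-buffered saline (1.8 mM CaCl₂, pH 7.4). Ca²⁺ fluorescence read on FDSS6000 as % inhibition, compound at […].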

[12] = AUClast in Sprague-Dawley rat at 10 mg/kg, po; type: ADME, organism-based; parameters: dose 10 mg/kg, route oral, time 0 - last; conditions: in vivo
Rattus norvegicus [13] = assay: Antineuropathic pain activity in rat spinal nerve ligation model assessed as effect on cold allodynia by measuring frequency of paw withdrawal at 100 mg/kg, po measured at 5 hrs relative to gabapentin; type: functional; outline: as §2
[14] = Cmax in Sprague-Dawley rat at 10 mg/kg, po; type: ADME, organism-based; parameters: dose 10 mg/kg, route oral; conditions: in vivo
[15] = Apparent volume of distribution at steady state in Sprague-Dawley rat at 10 mg/kg, iv; type: ADME, organism-based; conditions: in vivo, read-out: Vdss(app)
Rattus norvegicus [16] = assay: Antineuropathic pain activity in rat spinal nerve ligation model assessed as effect on cold allodynia by measuring frequency of paw withdrawal at 100 mg/kg, po measured at 3 hrs relative to control; type: functional; outline: as §2
[17] = Drug uptake in Sprague-Dawley rat brain at 10 mg/kg, iv at 2 hrs post dose; type: ADME, organism-based; conditions: read-out: Drug uptake
CYP1A2 = biological target: T2, CYP1A2 (Homo sapiens, UniProt P05177); assay: Inhibition of human CYP1A2 assessed as remaining activity at 10 uM using vivid CYP450 substrate measured after 15 mins by fluorescence assay relative to alpha-naphthoflavon; type: ADME; conditions: probe vivid CYP450 substrate, read-out: Activity
T2 sequence (P05177 whole entry): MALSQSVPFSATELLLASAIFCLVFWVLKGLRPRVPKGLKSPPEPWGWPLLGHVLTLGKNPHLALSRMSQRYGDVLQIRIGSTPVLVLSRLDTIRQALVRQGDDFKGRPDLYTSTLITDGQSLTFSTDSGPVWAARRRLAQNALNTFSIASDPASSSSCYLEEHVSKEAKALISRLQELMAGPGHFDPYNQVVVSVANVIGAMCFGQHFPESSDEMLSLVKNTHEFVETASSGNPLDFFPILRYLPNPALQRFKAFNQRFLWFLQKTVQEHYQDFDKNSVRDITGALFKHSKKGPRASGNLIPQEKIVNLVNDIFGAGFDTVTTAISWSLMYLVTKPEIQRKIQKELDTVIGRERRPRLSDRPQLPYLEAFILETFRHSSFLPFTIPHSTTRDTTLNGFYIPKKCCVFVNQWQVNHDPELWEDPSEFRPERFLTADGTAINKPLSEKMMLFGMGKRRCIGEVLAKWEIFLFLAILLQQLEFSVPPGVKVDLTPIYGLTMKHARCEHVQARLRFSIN
Outline: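 Vivid fluorescence CYP assay: test compound at […] in water, mixed with BACULOSOMES master pre-mix and regeneration system, preincubated 15 min at 37 °C. Reaction started with Vivid substrate and NADPH. Remaining activity read by fluorescence as % of control, triplicate, mean ± SD. Isoform-specific reference inhibitors: α-naphthoflavone (1A2), sulfaphenazole (2C9), quinidine (2D6), ketoconazole (3A4).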

[18] = Mean residence time in Sprague-Dawley rat at 10 mg/kg, iv; type: ADME, organism-based; conditions: in vivo
[19] = Plasma concentration in Sprague-Dawley rat at 10 mg/kg, po at 2 hrs post dose; type: ADME, organism-based
[20] = Terminal half life in Sprague-Dawley rat at 10 mg/kg, iv; type: ADME, organism-based; conditions: in vivo, read-out: beta t1/2
Rattus norvegicus [21] = assay: Antineuropathic pain activity in rat spinal nerve ligation model assessed as effect on mechanical allodynia by measuring frequency of paw withdrawal at 100 mg/kg, po measured at 3 hrs relative to gabapentin; type: functional; outline: as §2
[22] = Drug excretion in Sprague-Dawley rat at 10 mg/kg, iv; type: ADME, organism-based; conditions: in vivo, read-out: Drug excretion
[23] = biological target: Voltage-dependent T-type calcium channel subunit alpha-1H (Homo sapiens, UniProt O95180); assay: Inhibition of Cav3.2 alpha1H (unknown origin) expressed in HEK293 cells by whole-cell patch clamp method; type: cell-based; outline: as §1
Rattus norvegicus [24] = assay: Antineuropathic pain activity in rat spinal nerve ligation model assessed as effect on mechanical allodynia by measuring frequency of paw withdrawal at 100 mg/kg, po measured at 5 hrs relative to gabapentin; type: functional; outline: as §2
Rattus norvegicus [25] = assay: Antineuropathic pain activity in rat spinal nerve ligation model assessed as effect on cold allodynia by measuring frequency of paw withdrawal at 100 mg/kg, po measured at 5 hrs relative to control; type: functional; outline: as §2

bioavailability [1]: 8.3%
IC50 [2]: 3.2 µM
inhibition (Homo sapiens): 55.6%
IC50 [4]: 14.5 µM
Kp at 2 h [5]: 1.4
AUC(0-inf) [6]: 2.02 µg·h/mL
inhibition [11]: 64.1%
AUC(0-t) [12]: 0.164 µg·h/mL
Cmax [14]: 0.07 µg/mL
Vd [15]: 4.95 L/kg
concentration at 2 h [17]: 0.366 µg/mL
activity at 0.25 h, 10 µM (CYP1A2): 45.6%
MRT [18]: 58 min
concentration at 2 h [19]: 0.05 µg/mL
half-life [20]: 55.7 min
dose excreted [22]: 0%
IC50 [23]: 2.08 µM
Structure (SMILES): CC(C)Cc1cc(CNS(=O)(=O)c2cccc(F)c2)nn1-c1ccccc1
MPE (Rattus norvegicus [3]): 19.48%
MPE (Rattus norvegicus [7]): 29.68%
IC50 [8]: 14.5 µM
MPE (Rattus norvegicus [9]): 88.93%
MPE (Rattus norvegicus [10]): 91.75%
MPE (Rattus norvegicus [13]): 185.11%
MPE (Rattus norvegicus [16]): 73.87%
MPE (Rattus norvegicus [21]): 52.13%
MPE (Rattus norvegicus [24]): 43.02%
MPE (Rattus norvegicus [25]): 80.82%
